Data: ChEMBL document CHEMBL1914438, “Synthesis and biological activity of novel N-cycloalkyl-(cycloalkylaryl)-2-[(3-R-2-oxo-2H-[1,2,4]triazino[2,3-c]quinazoline-6-yl)thio]acetamides” (2011)

Tests used:
Type in all cases: functional
[1] = system: Mycobacterium; assay: Antibacterial activity against Mycobacterium luteum assessed as zone of inhibition at 0.01 mg/mL after 24 hrs by stiff-plate agar-diffusion method
How it was run: (§1)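 Stiff-plate agar diffusion. Inoculum 10^9 c.f.u./mL. Compounds were streaked across grooves in the agar nutrient plate and left to diffuse. Plates were incubated 24 h at 35 °C. Read-out was inhibition zone diameter: 11–15 mm not sensitive, 16–25 mm sensitive, >25 mm highly sensitive. Vancomycin and oxacillin were the standards. Three repeats.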

[2] = system: Yamadazyma tenuis; assay: Antifungal activity against Candida tenuis assessed as zone of inhibition at 0.01 mg/mL after 48 to 72 hrs by stiff-plate agar-diffusion method
How it was run: (§2)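 Fungi were tested by stiff-plate agar diffusion from a 10^9 c.f.u./mL inoculum. Compounds were placed in agar grooves and allowed to diffuse. Incubation was 48–72 h at 28–30 °C. Inhibition zone diameter was scored as not sensitive (11–15 mm), sensitive (16–25 mm) or highly sensitive (>25 mm). Nystatin was the standard. Experiments were done in triplicate.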

[3] = system: Aspergillus niger; assay: Antifungal activity against Aspergillus niger assessed as zone of inhibition at 0.01 mg/mL after 48 to 72 hrs by stiff-plate agar-diffusion method; how it was run: as §2
[4] = system: Staphylococcus aureus; assay: Antibacterial activity against Staphylococcus aureus assessed as zone of inhibition at 0.01 mg/mL after 24 hrs by stiff-plate agar-diffusion method; how it was run: as §1
[5] = system: Escherichia coli; assay: Antibacterial activity against Escherichia coli assessed as zone of inhibition at 0.01 mg/mL after 24 hrs by stiff-plate agar-diffusion method; how it was run: as §1
[6] = system: Yamadazyma tenuis; assay: Antifungal activity against Candida tenuis assessed as zone of inhibition at 0.1 mg/mL after 48 to 72 hrs by stiff-plate agar-diffusion method; settings: read-out: DIZ
[7] = system: Escherichia coli; assay: Antibacterial activity against Escherichia coli assessed as zone of inhibition at 0.1 mg/mL after 24 hrs by stiff-plate agar-diffusion method; settings: read-out: DIZ
[8] = system: Photobacterium leiognathi; assay: Antibacterial activity against Photobacterium leiognathi Sh1 assessed as inhibition of bacterial luminescence at 0.1 mg/mL after 10 mins by bioluminometry-based chronic action test; design: scale not given: the % may be the effect or the level left
How it was run: (§3)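 Chronic (growth plus luminescence) test with P. leiognathi Sh1 at 10^5 cells/mL in chloride solution, compounds added in DMSO. After 10 min at 25 °C, growth medium added at 1:50 and the mix incubated 16–18 h at 30 °C. Luminescence then measured by bioluminometer as % of untreated control. Tetracycline reference.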

[9] = system: Photobacterium leiognathi; assay: Antibacterial activity against Photobacterium leiognathi Sh1 assessed as inhibition of bacterial luminescence at 0.025 mg/mL after 10 mins by bioluminometry-based acute action test; design: scale not given: the % may be the effect or the level left
How it was run: (§4)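 Marine P. leiognathi Sh1 (Azov Sea shrimp isolate) diluted in chloride solution to 10^5 cells/mL; compounds suspended in DMSO mixed with 1 mL bacterial suspension. Acute test: 10 min at 25 °C, then bioluminescence measured by bioluminometer as % of compound-free control. Tetracycline reference.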

[10] = system: Mycobacterium; assay: Antibacterial activity against Mycobacterium luteum assessed as zone of inhibition at 0.1 mg/mL after 24 hrs by stiff-plate agar-diffusion method; settings: read-out: DIZ
[11] = system: Mycobacterium; assay: Antibacterial activity against Mycobacterium luteum assessed as zone of inhibition at 0.5 mg/mL after 24 hrs by stiff-plate agar-diffusion method; settings: read-out: DIZ
[12] = system: Aspergillus niger; assay: Antifungal activity against Aspergillus niger assessed as zone of inhibition at 0.5 mg/mL after 48 to 72 hrs by stiff-plate agar-diffusion method; settings: read-out: DIZ
[13] = system: Aspergillus niger; assay: Antifungal activity against Aspergillus niger assessed as zone of inhibition at 0.1 mg/mL after 48 to 72 hrs by stiff-plate agar-diffusion method; settings: read-out: DIZ
[14] = system: Yamadazyma tenuis; assay: Antifungal activity against Candida tenuis assessed as zone of inhibition at 0.5 mg/mL after 48 to 72 hrs by stiff-plate agar-diffusion method; settings: read-out: DIZ
[15] = system: Escherichia coli; assay: Antibacterial activity against Escherichia coli assessed as zone of inhibition at 0.5 mg/mL after 24 hrs by stiff-plate agar-diffusion method; settings: read-out: DIZ
[16] = system: Photobacterium leiognathi; assay: Antibacterial activity against Photobacterium leiognathi Sh1 assessed as inhibition of bacterial luminescence at 0.1 mg/mL after 10 mins by bioluminometry-based acute action test; design: scale not given: the % may be the effect or the level left; how it was run: as §4
[17] = system: Staphylococcus aureus; assay: Antibacterial activity against Staphylococcus aureus assessed as zone of inhibition at 0.1 mg/mL after 24 hrs by stiff-plate agar-diffusion method; settings: read-out: DIZ
[18] = system: Photobacterium leiognathi; assay: Antibacterial activity against Photobacterium leiognathi Sh1 assessed as inhibition of bacterial luminescence at 0.025 mg/mL after 10 mins by bioluminometry-based chronic action test; design: scale not given: the % may be the effect or the level left; how it was run: as §3
[19] = system: Photobacterium leiognathi; assay: Antibacterial activity against Photobacterium leiognathi Sh1 assessed as inhibition of bacterial luminescence at 0.25 mg/mL after 10 mins by bioluminometry-based chronic action test; design: scale not given: the % may be the effect or the level left; how it was run: as §3
[20] = system: Staphylococcus aureus; assay: Antibacterial activity against Staphylococcus aureus assessed as zone of inhibition at 0.5 mg/mL after 24 hrs by stiff-plate agar-diffusion method; settings: read-out: DIZ
[21] = system: Photobacterium leiognathi; assay: Antibacterial activity against Photobacterium leiognathi Sh1 assessed as inhibition of bacterial luminescence at 0.25 mg/mL after 10 mins by bioluminometry-based acute action test; design: scale not given: the % may be the effect or the level left; how it was run: as §4

NYSTATIN showed an inhibition zone (IZ) [1] of 15 mm, an inhibition zone (IZ) [2] of 24 mm and an inhibition zone (IZ) [3] of 25 mm. It also gave an inhibition zone (IZ) [4] of 11 mm and an inhibition zone (IZ) [5] of 0 mm.

With `COc1ccc(-c2nn3c(SCC(=O)Nc4ccc(C56CC7CC(CC(C7)C5)C6)cc4)nc4ccccc4c3nc2=O)cc1` the zone of inhibition at 100 µg/mL [6] was 0 mm, the zone of inhibition at 100 µg/mL [7] was 0 mm and the Activity [8] was 34.62%. It also gave an Activity [9] of 76.6%, a zone of inhibition at 100 µg/mL [10] of 0 mm and a zone of inhibition at 500 µg/mL [11] of 0 mm. For the same molecule, the zone of inhibition at 500 µg/mL [12] was 0 mm, the zone of inhibition at 100 µg/mL [13] was 0 mm and the zone of inhibition at 500 µg/mL [14] was 0 mm. For the same molecule, the zone of inhibition at 500 µg/mL [15] was 0 mm, the Activity [16] was 59.57% and the zone of inhibition at 100 µg/mL [17] was 7 mm. The Activity [18] was 48.72%, the Activity [19] was 76.92% and the zone of inhibition at 500 µg/mL [20] was 0 mm. It also gave an Activity [21] of 59.57%.
